{"source": "paper PMC4351130", "about": "(Nature structural & molecular biology, 2015)", "key": {"[1]": {"test_system": "μ-OR", "conditions": "cited from earlier work"}, "[2]": {"test_system": "human δ-OR", "experiment": "δ-OR β-arrestin recruitment Tango assay", "type": "cell-based", "conditions": "normalized to DADLE, N = 3 in quadruplicate, Supplementary Fig. 5", "outline": "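Modified Tango β-arrestin recruitment format at human δ-OR. Values are mean ± SEM from three independent experiments, each run in quadruplicate.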"}, "[3]": {"test_system": "δ-OR", "conditions": "cited from earlier work"}, "[4]": {"conditions": "co-administration with morphine; cited from earlier work"}, "[5]": {"molecular_target": "double δ-OR mutant Leu300^7.35Trp - Trp284^6.58Lys (human) (UniProt P41143)"}}}
{"compound": "H-Dmt(1)-Tic(2)-Phe(3)-Phe(4)-NH2 [DIPP-NH2]", "values": [{"measurement": "Functional activity in guinea pig ileum assay", "setting": "[1]", "value": "μ-OR agonist"}, {"measurement": "Agonist activity at δ-OR, β-arrestin pathway", "setting": "[2]", "value": "weak partial agonist activity"}, {"measurement": "Functional activity in mouse vas deferens assay", "setting": "[3]", "value": "δ-OR antagonist"}]}
{"compound": "Oc1ccc2c3c1O[C@H]1c4[nH]c5ccccc5c4C[C@@]4(O)[C@@H](C2)N(CC2CC2)CC[C@]314", "note": "[naltrindole]", "values": [{"measurement": "Effect on development of morphine-induced tolerance and dependence", "setting": "[4]", "value": "prevent the development of morphine-induced tolerance and dependence"}]}
{"compound": "DIPP-NH2, H-Dmt(1)-Tic(2)-Phe(3)-Phe(4)-NH2 (peptide)", "values": [{"measurement": "fold decrease in affinity against the unmutated receptor", "setting": "[5]", "value": "> 100", "unit": "fold"}]}
